Key:
[1] = target: Transthyretin (Homo sapiens) (UniProt P02766); test: Binding stoichiometry to TTR in human blood plasma determined by antibody capture/HPLC method; format: cell-free
How it was run: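 Human blood plasma spiked to 10.8 µM test compound from a 2.16 mM DMSO stock and incubated 24 h at 37 °C. Plasma was precleared with plain Sepharose for 1 h at 4 °C, then split into three aliquots for anti-TTR antibody-resin capture (20 min, 4 °C) in 10 mM Tris pH 8.0, 140 mM NaCl. Resin washed, eluted with 100 mM triethylamine pH 11.5, eluate analysed by HPLC for compound:TTR stoichiometry.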

[2] = target: Transthyretin (Homo sapiens) (UniProt P02766); test: Percentage of WT-TTR (3.6 uM) amyloid fibril formation at pH 4.4 upon incubation with the compound (7.2 uM)
How it was run: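 WT-TTR (7.2 µM, 0.4 mg/mL) in 10 mM phosphate pH 7.2, 100 mM KCl, 1 mM EDTA was preincubated 30 min at 37 °C with inhibitor added from a 1.44 mM DMSO stock. An equal volume of 200 mM acetate pH 4.2 brought the sample to pH 4.4 (3.6 µM TTR, 7.2 µM compound final). Left 72 h at 37 °C, vortexed, turbidity read at 350 and 400 or 500 nm. Run in duplicate or triplicate.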

| Binding stoichiometry [1] | Formation [2] [%] | Compound |
| --- | --- | --- |
| 0.69 | 3 | Oc1c(Br)cc(/C=N/Oc2cc(Cl)cc(Cl)c2)cc1Br |
|  | 68 | FC(F)(F)c1ccc(/C=N/Oc2cc(Cl)cc(Cl)c2)cc1 |
|  | 96 | C(=N\Oc1ccccc1)/c1ccccc1 |
|  | 75 | Fc1cc(F)cc(/C=N/Oc2ccccc2C(F)(F)F)c1 |
|  | 88 | Fc1cc(F)cc(/C=N/Oc2cccc(C(F)(F)F)c2)c1 |
| 0.78 | 9 | O=C(O)c1ccc(/C=N/Oc2cc(Cl)cc(Cl)c2)cc1 |
|  | 86 | Fc1cc(F)cc(O/N=C/c2cccc(C(F)(F)F)c2)c1 |
|  | 94 | Fc1cc(F)cc(/C=N/Oc2cc(F)cc(F)c2)c1 |
| 0.53 | 9 | O=C(O)c1ccc(O/N=C/c2cc(Cl)cc(Cl)c2)cc1 |
| < 0.5 | 6 | O=C(O)c1cccc(/C=N/Oc2cc(F)cc(F)c2)c1 |
|  | 90 | Fc1cc(F)cc(O/N=C/c2cc(Cl)cc(Cl)c2)c1 |
|  | 94 | O=C(O)c1cccc(O/N=C/c2ccccc2C(=O)O)c1 |
|  | 83 | FC(F)(F)c1cccc(/C=N/Oc2cccc(C(F)(F)F)c2)c1 |
| 1.07 | 6 | O=C(O)c1cccc(/C=N/Oc2ccccc2C(F)(F)F)c1 |
| < 0.5 | 0 | O=C(O)c1cccc(O/N=C/c2cc(Cl)cc(Cl)c2)c1 |
|  | 77 | Fc1cc(F)cc(O/N=C/c2ccc(C(F)(F)F)cc2)c1 |
| < 0.5 | 0 | O=C(O)c1cccc(O/N=C/c2cc(Br)c(O)c(Br)c2)c1 |
|  | 46 | O=C(O)c1ccc(/C=N/Oc2ccc(C(=O)O)cc2)cc1 |
| < 0.5 | 9 | O=C(O)c1ccc(/C=N/Oc2cc(F)cc(F)c2)cc1 |
|  | 87 | Fc1cc(F)cc(O/N=C/c2ccccc2)c1 |
|  | 98 | FC(F)(F)c1ccc(/C=N/Oc2ccccc2)cc1 |

| Binding stoichiometry [1] | Formation [2] [%] | Compound |
| --- | --- | --- |
| 0.55 | 4 | Oc1c(I)cc(/C=N/Oc2cc(Cl)cc(Cl)c2)cc1I |
| 1.17 | 4 | Oc1c(Br)cc(/C=N/Oc2cccc(C(F)(F)F)c2)cc1Br |
|  | 95 | Fc1cc(F)cc(/C=N/Oc2ccccc2)c1 |
| < 0.5 | 8 | O=C(O)c1cccc(O/N=C/c2cc(F)cc(F)c2)c1 |
| < 0.5 | 9 | O=C(O)c1cccc(/C=N/Oc2cccc(C(F)(F)F)c2)c1 |
| < 0.5 | 0 | O=C(O)c1ccccc1O/N=C/c1cc(I)c(O)c(I)c1 |
|  | 21 | FC(F)(F)c1cccc(O/N=C/c2c(Cl)cccc2Cl)c1 |
|  | 57 | FC(F)(F)c1cccc(/C=N/Oc2ccccc2C(F)(F)F)c1 |
|  | 50 | O=C(O)c1ccc(O/N=C/c2cccc(C(F)(F)F)c2)cc1 |
|  | 15 | O=C(O)c1cccc(/C=N/Oc2cccc(C(=O)O)c2)c1 |
|  | 59 | O=C(O)c1ccccc1O/N=C/c1c(Cl)cccc1Cl |
| 1.83 | 3 | Oc1c(I)cc(/C=N/Oc2cc(F)cc(F)c2)cc1I |
|  | 91 | O=C(O)c1ccccc1O/N=C/c1ccccc1 |
|  | 87 | O=C(O)c1ccc(/C=N/Oc2ccccc2C(=O)O)cc1 |
|  | 63 | Clc1cccc(Cl)c1/C=N/Oc1ccccc1 |
|  | 92 | FC(F)(F)c1cccc(/C=N/Oc2ccccc2)c1 |
|  | 39 | Clc1cc(Cl)cc(O/N=C/c2ccccc2)c1 |
|  | 34 | O=C(O)c1ccccc1O/N=C/c1ccccc1C(F)(F)F |
|  | 12 | O=C(O)c1ccc(/C=N/Oc2cccc(C(F)(F)F)c2)cc1 |
|  | 77 | O=C(O)c1ccc(/C=N/Oc2ccccc2)cc1 |
|  | 63 | Clc1cc(Cl)cc(/C=N/Oc2cc(Cl)cc(Cl)c2)c1 |

| Binding stoichiometry [1] | Formation [2] [%] | Compound |
| --- | --- | --- |
|  | 83 | FC(F)(F)c1ccccc1/C=N/Oc1ccccc1C(F)(F)F |
|  | 33 | FC(F)(F)c1ccccc1O/N=C/c1cc(Cl)cc(Cl)c1 |
|  | 55 | FC(F)(F)c1cccc(/C=N/Oc2cc(Cl)cc(Cl)c2)c1 |
|  | 93 | FC(F)(F)c1ccc(/C=N/Oc2cccc(C(F)(F)F)c2)cc1 |
| 0.56 | 3 | O=C(O)c1cccc(/C=N/Oc2cc(Cl)cc(Cl)c2)c1 |
| 1.42 | 3 | Oc1c(Br)cc(/C=N/Oc2cc(F)cc(F)c2)cc1Br |
|  | 74 | O=C(O)c1ccccc1O/N=C/c1cccc(C(F)(F)F)c1 |
|  | 71 | Fc1cc(F)cc(O/N=C/c2ccccc2C(F)(F)F)c1 |
|  | 87 | O=C(O)c1cccc(/C=N/Oc2ccccc2C(=O)O)c1 |
|  | 83 | FC(F)(F)c1cccc(O/N=C/c2ccccc2)c1 |
|  | 65 | FC(F)(F)c1ccccc1/C=N/Oc1ccccc1 |
|  | 75 | O=C(O)c1ccccc1/C=N/Oc1ccccc1C(F)(F)F |
|  | 32 | O=C(O)c1ccc(O/N=C/c2ccccc2)cc1 |
|  | 79 | O=C(O)c1cccc(/C=N/Oc2ccccc2)c1 |
| 1.02 | 4 | Oc1c(I)cc(/C=N/Oc2cccc(C(F)(F)F)c2)cc1I |
|  | 83 | FC(F)(F)c1cccc(O/N=C/c2ccccc2C(F)(F)F)c1 |
|  | 83 | O=C(O)c1cccc(O/N=C/c2ccc(C(F)(F)F)cc2)c1 |
|  | 84 | O=C(O)c1ccccc1/C=N/Oc1cccc(C(F)(F)F)c1 |
|  | 24 | Fc1cc(F)cc(O/N=C/c2c(Cl)cccc2Cl)c1 |
|  | 84 | O=C(O)c1ccccc1/C=N/Oc1cc(F)cc(F)c1 |
|  | 15 | FC(F)(F)c1ccccc1O/N=C/c1c(Cl)cccc1Cl |

| Binding stoichiometry [1] | Formation [2] [%] | Compound |
| --- | --- | --- |
|  | 56 | FC(F)(F)c1ccccc1O/N=C/c1ccccc1 |
|  | 13 | O=C(O)c1ccc(O/N=C/c2cccc(C(=O)O)c2)cc1 |
|  | 30 | O=C(O)c1ccccc1/C=N/Oc1cc(Cl)cc(Cl)c1 |
|  | 81 | FC(F)(F)c1ccc(/C=N/Oc2ccccc2C(F)(F)F)cc1 |
|  | 91 | O=C(O)c1ccccc1/C=N/Oc1ccccc1 |
|  | 50 | O=C(O)c1cccc(O/N=C/c2ccccc2)c1 |
|  | 31 | O=C(O)c1ccc(/C=N/Oc2cccc(C(=O)O)c2)cc1 |
| 0.71 | 1 | O=C(O)c1cccc(O/N=C/c2c(Cl)cccc2Cl)c1 |
|  | 94 | O=C(O)c1ccc(O/N=C/c2ccc(C(F)(F)F)cc2)cc1 |
|  | 56 | Clc1cc(Cl)cc(/C=N/Oc2ccccc2)c1 |
|  | 90 | O=C(O)c1ccccc1O/N=C/c1ccc(C(F)(F)F)cc1 |
|  | 78 | O=C(O)c1ccccc1O/N=C/c1cc(F)cc(F)c1 |
|  | 61 | Fc1cc(F)cc(/C=N/Oc2cc(Cl)cc(Cl)c2)c1 |
|  | 18 | O=C(O)c1ccc(O/N=C/c2cc(F)cc(F)c2)cc1 |
|  | 97 | O=C(O)c1ccc(O/N=C/c2ccccc2C(=O)O)cc1 |
| < 0.5 | 0 | O=C(O)c1ccccc1O/N=C/c1cc(Br)c(O)c(Br)c1 |
|  | 62 | Clc1cc(Cl)cc(O/N=C/c2c(Cl)cccc2Cl)c1 |
|  | 72 | FC(F)(F)c1cccc(O/N=C/c2cc(Cl)cc(Cl)c2)c1 |
|  | 27 | O=C(O)c1cccc(O/N=C/c2cccc(C(F)(F)F)c2)c1 |
|  | 32 | FC(F)(F)c1ccccc1/C=N/Oc1cc(Cl)cc(Cl)c1 |
